Measurements: ChEMBL document CHEMBL1149797, “Synthesis and in vitro antibacterial activities of novel oxazolidinones” (Eur J Med Chem, 2008)
Values after ≈ are worked out from the molar mass of the structure shown.

Tests used:
[1] = system: Staphylococcus epidermidis; assay: Antibacterial activity against Staphylococcus epidermidis ATCC 155 by broth microdilution technique; type: functional
Method in brief: (§1)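 Broth microdilution per CLSI (NCCLS) guidelines. Compounds were dissolved in DMSO with water added to give an 80% DMSO stock, then diluted 1:10 to working solutions in water or medium. They were tested at 0.125, 0.25, 0.5, 1, 2, 4, 8 and 16 (two-fold series) against the final inoculum. Each run included sterility controls and vehicle controls (plain medium; 4%, 2%, 1% DMSO). MIC was read as growth inhibition.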

Streptococcus pyogenes = assay: Antibacterial activity against Streptococcus pyogenes ATCC 14289 by broth microdilution technique; type: functional; method in brief: as §1
Enterococcus faecalis [2] = assay: Antibacterial activity against Enterococcus faecalis ATCC 35550 by broth microdilution technique; type: functional; method in brief: as §1
Staphylococcus aureus [3] = assay: Antibacterial activity against Staphylococcus aureus ATCC 25923 by broth microdilution technique; type: functional; method in brief: as §1
Bacillus cereus = assay: Antibacterial activity against Bacillus cereus ATCC 11778 by broth microdilution technique; type: functional; method in brief: as §1
Bacillus pumilus = assay: Antibacterial activity against Bacillus pumilus ATCC 14884 by broth microdilution technique; type: functional; method in brief: as §1
Staphylococcus aureus [4] = assay: Antibacterial activity against Staphylococcus aureus ATCC 29213 by broth microdilution technique; type: functional
Method in brief: (§2)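 Broth microdilution per NCCLS/CLSI. Compounds dissolved in DMSO with water added to give an 80% DMSO stock. Stock diluted 1:10 in 4-8% DMSO in water or medium to make the working solution. Tested at […]. Sterility controls run with each set. Inoculum viability controls included plain medium and 4%, 2% and 1% DMSO vehicle. MIC taken as growth inhibition.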

Enterococcus faecalis [5] = assay: Antibacterial activity against multidrug-resistant Enterococcus faecalis ATCC 700802 by broth microdilution technique; type: functional; method in brief: as §2
Staphylococcus aureus [6] = assay: Antibacterial activity against linezolid-resistant Staphylococcus aureus NRS 119 with G 2576T mutation by broth microdilution technique; type: functional; method in brief: as §2
Enterococcus faecium = assay: Antibacterial activity against vancomycin-resistant Enterococcus faecium ATCC 700221 by broth microdilution technique; type: functional; method in brief: as §2
Staphylococcus aureus [7] = assay: Antibacterial activity against methicillin-resistant Staphylococcus aureus ATCC 700699 by broth microdilution technique; type: functional; method in brief: as §2
Staphylococcus aureus [8] = assay: Antibacterial activity against linezolid-resistant Staphylococcus aureus NRS 120 with G 2576T mutation by broth microdilution technique; type: functional; method in brief: as §2
Streptococcus pneumoniae = assay: Antibacterial activity against multidrug-resistant Streptococcus pneumoniae ATCC 700904 by broth microdilution technique; type: functional; method in brief: as §2
Staphylococcus aureus [9] = assay: Antibacterial activity against Staphylococcus aureus ATCC 9144 by broth microdilution technique; type: functional; method in brief: as §2
Staphylococcus aureus [10] = assay: Antibacterial activity against Staphylococcus aureus ATCC 14154 by broth microdilution technique; type: functional; method in brief: as §2
Enterococcus faecalis [11] = assay: Antibacterial activity against Enterococcus faecalis ATCC 14506 by broth microdilution technique; type: functional; method in brief: as §1
[12] = Half life in Sprague-Dawley rat at 30 mg/kg, po; type: ADME, organism-based; parameters: dose 30 mg/kg, route oral; conditions: in vivo
Method in brief: (§3)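 Male Sprague-Dawley rats, 8-10 weeks old, fasted 18 h, fed again 4 h after dosing, water ad libitum. Oral dose of 30 mg/kg as a homogeneous suspension in 0.5% w/v CMC in normal saline. Serial retro-orbital samples into heparinized tubes; plasma separated at ambient temperature and assayed at once by HPLC with calibrators in drug-free rat plasma. Cmax, tmax, AUC0-∞ and t1/2 calculated.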

[13] = AUC in Sprague-Dawley rat at 10 mg/kg, iv; type: ADME, organism-based; parameters: dose 10 mg/kg, route intravenous; conditions: plasma
Method in brief: (§4)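 Male Sprague-Dawley rats, 8-10 weeks old, fasted 18 h, with food returned 4 h post-dose and water free. The compound was given as a clear solution in PEG-400/cremophore/ethanol/propylene glycol/saline via the tail vein at 10 mg/kg. Retro-orbital blood went into heparinized tubes at intervals, and plasma was spun and analysed immediately by HPLC against spiked rat-plasma calibrators. Cmax, tmax, AUC0-∞ and t1/2 were derived.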

[14] = Tmax in Sprague-Dawley rat at 30 mg/kg, po; type: ADME, organism-based; parameters: dose 30 mg/kg, route oral; conditions: in vivo; method in brief: as §3
[15] = AUC in Sprague-Dawley rat at 30 mg/kg, po; type: ADME, organism-based; parameters: dose 30 mg/kg, route oral; conditions: plasma; method in brief: as §3
[16] = Cmax in Sprague-Dawley rat at 30 mg/kg, po; type: ADME, organism-based; parameters: dose 30 mg/kg, route oral; conditions: in vivo; method in brief: as §3
[17] = Half life in Sprague-Dawley rat at 10 mg/kg, iv; type: ADME, organism-based; parameters: dose 10 mg/kg, route intravenous; conditions: in vivo
Method in brief: as §4, with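 “The” for “Male Sprague-Dawley rats, 8-10 weeks old, fasted 18 h, with food returned 4 h post-dose and water free. The”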

[18] = Cmax in Sprague-Dawley rat at 10 mg/kg, iv; type: ADME, organism-based; parameters: dose 10 mg/kg, route intravenous; conditions: in vivo; method in brief: as §4
[19] = Bioavailability in Sprague-Dawley rat at 30 mg/kg, po; conditions: in vivo
[20] = Tmax in Sprague-Dawley rat at 10 mg/kg, iv; type: ADME, organism-based; parameters: dose 10 mg/kg, route intravenous; conditions: in vivo; method in brief: as §4
[21] = Tmax in Sprague-Dawley rat at 25 mg/kg, po; type: ADME, organism-based; parameters: dose 25 mg/kg, route oral; conditions: in vivo

Compound | MIC [1] [µg/mL] | MIC (Streptococcus pyogenes) [µg/mL] | MIC (Enterococcus faecalis [2]) [µg/mL] | MIC (Staphylococcus aureus [3]) [µg/mL] | MIC (Bacillus cereus) [µg/mL] | MIC (Bacillus pumilus) [µg/mL] | MIC (Staphylococcus aureus [6]) [µg/mL] | MIC (Enterococcus faecium) [µg/mL] | MIC (Staphylococcus aureus [7]) [µg/mL] | MIC (Staphylococcus aureus [8]) [µg/mL] | MIC (Streptococcus pneumoniae) [µg/mL] | MIC (Staphylococcus aureus [10]) [µg/mL] | other results
CC(=O)NC[C@H]1CN(c2ccc(N3CCN(C(=O)/C=C/c4ccc([N+](=O)[O-])s4)CC3)c(F)c2)C(=O)O1 | ≤ 0.12 | 0.12 (≈ 0.232 µM) | 0.5 (≈ 0.966 µM) | 0.25 (≈ 0.483 µM) | 1 (≈ 1.93 µM) | 0.5 (≈ 0.966 µM) | 4 (≈ 7.73 µM) | 0.5 (≈ 0.966 µM) | 0.25 (≈ 0.483 µM) | 4 (≈ 7.73 µM) | ≤ 0.125 | 0.25 (≈ 0.483 µM) | MIC (Staphylococcus aureus [4]): 0.25 µg/mL (≈ 0.483 µM); MIC (Enterococcus faecalis [5]): 0.5 µg/mL (≈ 0.966 µM); MIC (Staphylococcus aureus [9]): 0.25 µg/mL (≈ 0.483 µM); MIC (Enterococcus faecalis [11]): 0.25 µg/mL (≈ 0.483 µM)
CC(=O)NC[C@H]1CN(c2ccc(N3CCN(C(=O)/C=C/c4c[nH]c5ccccc45)CC3)c(F)c2)C(=O)O1 | 1 (≈ 1.98 µM) | 0.12 (≈ 0.237 µM) | 0.5 (≈ 0.989 µM) | 2 (≈ 3.96 µM) | 0.25 (≈ 0.495 µM) | 0.5 (≈ 0.989 µM) | – | – | – | – | – | – | –
CC(=O)NC[C@H]1CN(c2ccc([N+]3([O-])CCN(C(=O)/C=C/c4ccc([N+](=O)[O-])o4)CC3)c(F)c2)C(=O)O1 | 0.12 (≈ 0.232 µM) | 0.12 (≈ 0.232 µM) | 1 (≈ 1.93 µM) | 0.5 (≈ 0.966 µM) | – | – | 2 (≈ 3.86 µM) | 0.5 (≈ 0.966 µM) | 0.5 (≈ 0.966 µM) | 2 (≈ 3.86 µM) | 0.25 (≈ 0.483 µM) | 1 (≈ 1.93 µM) | MIC (Staphylococcus aureus [4]): 1 µg/mL (≈ 1.93 µM); MIC (Enterococcus faecalis [5]): 1 µg/mL (≈ 1.93 µM); half-life [12]: 58.2 min; AUC [13]: 1030 ng·h/mL; Tmax [14]: 10.2 min; AUC [15]: 1870 ng·h/mL; Cmax [16]: 1210 ng/mL; half-life [17]: 57 min; Cmax [18]: 9180 ng/mL; bioavailability [19]: 60%; Tmax [20]: 0 h
CC(=O)NC[C@H]1CN(c2ccc(N3CCN(C(=O)CO)CC3)c(F)c2)C(=O)O1 [EPEREZOLID] | 2 (≈ 5.07 µM) | 0.5 (≈ 1.27 µM) | 2 (≈ 5.07 µM) | 2 (≈ 5.07 µM) | 2 (≈ 5.07 µM) | 1 (≈ 2.54 µM) | > 16 | 1 (≈ 2.54 µM) | 1 (≈ 2.54 µM) | > 16 | 0.5 (≈ 1.27 µM) | 1 (≈ 2.54 µM) | MIC (Staphylococcus aureus [4]): 2 µg/mL (≈ 5.07 µM); MIC (Enterococcus faecalis [5]): 1 µg/mL (≈ 2.54 µM); MIC (Staphylococcus aureus [9]): 2 µg/mL (≈ 5.07 µM); MIC (Enterococcus faecalis [11]): 1 µg/mL (≈ 2.54 µM)
CC(=O)NC[C@H]1CN(c2ccc(N3CCOCC3)c(F)c2)C(=O)O1 [LINEZOLID] | 1 (≈ 2.96 µM) | 1 (≈ 2.96 µM) | – | – | 2 (≈ 5.93 µM) | 0.5 (≈ 1.48 µM) | > 16 | 1 (≈ 2.96 µM) | 1 (≈ 2.96 µM) | > 16 | 0.25 (≈ 0.741 µM) | 1 (≈ 2.96 µM) | Tmax [21]: 18.6 min; Tmax [20]: 0 h

More lines, main results first:

MIC [1] [µg/mL] | MIC (Streptococcus pyogenes) [µg/mL] | MIC (Enterococcus faecalis [2]) [µg/mL] | MIC (Staphylococcus aureus [3]) [µg/mL] | MIC (Bacillus cereus) [µg/mL] | MIC (Bacillus pumilus) [µg/mL] | Compound | MIC (Staphylococcus aureus [6]) [µg/mL] | MIC (Enterococcus faecium) [µg/mL] | MIC (Staphylococcus aureus [7]) [µg/mL] | MIC (Staphylococcus aureus [8]) [µg/mL] | MIC (Streptococcus pneumoniae) [µg/mL] | MIC (Staphylococcus aureus [10]) [µg/mL] | other results
1 (≈ 2.06 µM) | 1 (≈ 2.06 µM) | 2 (≈ 4.11 µM) | 4 (≈ 8.22 µM) | 2 (≈ 4.11 µM) | 4 (≈ 8.22 µM) | CC(=O)NC[C@H]1CN(c2ccc(N3CCN(C(=O)/C=C/c4ccc(CO)o4)CC3)c(F)c2)C(=O)O1 | – | – | – | – | – | – | –
0.5 (≈ 1.1 µM) | 0.5 (≈ 1.1 µM) | 1 (≈ 2.19 µM) | 1 (≈ 2.19 µM) | 1 (≈ 2.19 µM) | 1 (≈ 2.19 µM) | CC(=O)NC[C@H]1CN(c2ccc(N3CCN(C(=O)/C=C/c4ccoc4)CC3)c(F)c2)C(=O)O1 | – | – | – | – | – | – | –
0.5 (≈ 1.07 µM) | 0.5 (≈ 1.07 µM) | 2 (≈ 4.28 µM) | 1 (≈ 2.14 µM) | 1 (≈ 2.14 µM) | 1 (≈ 2.14 µM) | CC(=O)NC[C@H]1CN(c2ccc(N3CCN(C(=O)/C=C/c4cccnc4)CC3)c(F)c2)C(=O)O1 | – | – | – | – | – | – | –
> 16 | > 16 | > 16 | > 16 | > 16 | > 16 | CC(=O)NC[C@H]1CN(c2ccc(N3CCN(C(=O)/C=C/c4ccc(C(=O)O)o4)CC3)c(F)c2)C(=O)O1 | – | – | – | – | – | – | –
2 (≈ 4.13 µM) | 1 (≈ 2.06 µM) | 2 (≈ 4.13 µM) | 4 (≈ 8.26 µM) | 2 (≈ 4.13 µM) | 1 (≈ 2.06 µM) | CC(=O)NC[C@H]1CN(c2ccc(N3CCN(C(=O)/C=C/c4ccc(C=O)o4)CC3)c(F)c2)C(=O)O1 | – | – | – | – | – | – | –
> 16 | > 16 | > 16 | > 16 | > 16 | > 16 | CC(=O)NC[C@H]1CN(c2ccc(N3CCN(C(=O)/C=C/c4ccc(C(=O)[O-])o4)CC3)c(F)c2)C(=O)O1.[Na+] | – | – | – | – | – | – | –
